High-throughput results: PubChem, several laboratories
Only some compounds are listed: those with a hit (about 3.7% of all), similar ones and a draw of the others.
MPTP inh: mitochondrial permeability transition pore inhibitors, primary screen, biochemical, isolated mouse mitochondria, absorbance; Ca2+ swelling absorbance, 30 min; inhibition, % at 10 µM; 1.4% of 360,000 active; AID 602449, 2012;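 active = inhibition of 50% or more, scaled per plate between neutral and stimulator controls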
proCasp7 act: procaspase-7 activators, primary screen, counter-screen for procaspase-3 activator project, biochemical, absorbance, HTS, human. Caspase-7 (Homo sapiens), P55210. recombinant procaspase-7, Ac-DEVD-pNA absorbance 405 nm; D23A/D198A/D206A triple mutant, cannot self-cleave; scale: DMSO 0, 5 µM enzyme 100. activation, % at 8.5 µM. 0.093% of 330,000 active;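 active = percent activation above the screen-wide mean plus 3 SD, cut at about 25% in these data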
Target sequence (P55210 whole entry D23A/D198A/D206A): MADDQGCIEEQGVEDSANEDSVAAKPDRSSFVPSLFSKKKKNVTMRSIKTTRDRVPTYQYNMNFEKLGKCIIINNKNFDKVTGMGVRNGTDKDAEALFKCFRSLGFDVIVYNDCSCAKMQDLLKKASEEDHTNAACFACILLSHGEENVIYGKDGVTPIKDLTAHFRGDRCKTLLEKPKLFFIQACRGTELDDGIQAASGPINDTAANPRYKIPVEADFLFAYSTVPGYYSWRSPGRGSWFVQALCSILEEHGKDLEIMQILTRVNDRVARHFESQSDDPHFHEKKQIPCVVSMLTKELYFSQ
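signal = Epi-absorbance of released pNA at 405 nm, two timepoints | assay system = Uncleavable procaspase-7 mutant enzyme | reagent = Ac-DEVD-pNA substrate, 400 µM as added | times = 1 h enzyme–compound preincubation and 2 h substrate reaction, both 25 °C | benchmarks = low DMSO alone, high DMSO plus 5 µM PC-7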
proCasp3 act: activators of human procaspase-3 D3A mutant, primary screen, biochemical, absorbance, PC-3 D3A mutant, single concentration; recombinant procaspase-3 D3A, Ac-DEVD-pNA absorbance 405 nm; 0.11% of 330,000 active; activation, % at 8.5 µM; Caspase-3 (Homo sapiens), P42574;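 active = activation above the mean of all tested compounds plus 3 SD, cut at about 21% in these data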
Target sequence (P42574 whole entry D9A/D28A/D175A): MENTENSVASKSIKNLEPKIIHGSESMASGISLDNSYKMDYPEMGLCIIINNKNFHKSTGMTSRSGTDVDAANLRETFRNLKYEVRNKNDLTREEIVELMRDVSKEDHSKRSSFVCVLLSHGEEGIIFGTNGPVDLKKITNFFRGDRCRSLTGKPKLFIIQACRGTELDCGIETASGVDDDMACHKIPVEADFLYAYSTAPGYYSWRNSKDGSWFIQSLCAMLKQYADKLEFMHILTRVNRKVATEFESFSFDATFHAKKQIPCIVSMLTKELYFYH
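Assay system – Procaspase-3 D3A mutant · Benchmarks – DMSO low control, extra-enzyme high control · Technique – 405 nm absorbance of p-nitroaniline, reads at 0 and 120 min · Doses – 8.5 µM nominal · Measure – % activation between DMSO and enzyme-spiked controls · Also added – Ac-DEVD-pNA chromogenic peptide substrate · Schedule – 1 h compound preincubation, 2 h substrate hydrolysis at 25 °C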
GRIN3A LBD mod: binders of NR3A ligand-binding domain, primary screen, biophysical, differential scanning fluorimetry, uHTS; 2.5% of 340,000 active; Tm shift relative to glycine control, % at 25 µM; NR3A LBD differential scanning fluorimetry, Tm shift; 0% = protein alone, 100% = glycine-bound protein; Glutamate receptor ionotropic, NMDA 3A (GRIN3A) ligand-binding domain;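 active = melting temperature shift of at least 10% of the positive control shift, at one fixed dose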
aDG glyco up: activators of alpha-DG glycosylation, primary screen, uHTS, Pro5-aDG cells, AlphaScreen; alpha-DG glycosylation AlphaScreen (IIH6); 0% Pro5, 100% B10-LARGE cell signal; activation, % at 10 µM; 0.22% of 360,000 active;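 active = activation of at least 8% versus controls, or a plate z-score of at least 8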;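 note: Pro5 are CHO cells carrying HIG-tagged alpha-DG that lacks glycosylation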
Of the large screens only hits and unclear results are named; the others gave an inactive call.

CCn1cc(C(=O)NC(C)C)c(=O)c2cc(F)c(N3CCN(C(=O)c4ccco4)CC3)cc21	GRIN3A LBD mod 11.9
CCNc1nc(NCC)nc(N(C)/N=C/c2ccco2)n1	none
O=C(NCCc1c[nH]c2ccccc12)c1ccc([N+](=O)[O-])cc1	GRIN3A LBD mod 25
COc1ccc(-c2coc3cc(O)cc(O)c3c2=O)cc1	GRIN3A LBD mod 12
CC(C)(C)c1ccc(-c2ccc3c(c2)S(=O)(=O)c2ccccc2C3=O)cc1	none
CCn1c(/N=C/c2ccccc2NS(=O)(=O)c2ccc(C)cc2)nc2ccccc21	GRIN3A LBD mod 12.6
CCN(CC)S(=O)(=O)c1ccc(N/N=C/c2cc(OC)ccc2O)nc1	GRIN3A LBD mod 24.2
CC(C)NC(=O)C1Cc2c(-c3ccc(Cl)cc3)ccnc2O1 (configuration not stated)	none (no result: proCasp7 act, proCasp3 act, GRIN3A LBD mod)
O=C(COc1ccc(-c2ccccc2)cc1)N1CCN(C(=O)c2cccnc2)CC1	GRIN3A LBD mod 12
O=C(Nc1ccncc1)c1c(F)c(F)c(F)c(F)c1F	none
O=C(Nc1ccc(Br)cc1)c1cccc(N2C(=O)CCC2=O)c1	GRIN3A LBD mod 14
COc1ccc(-c2c(C#Cc3ccsc3)c3cc(-c4ccc5[nH]ccc5c4)ccc3n2C)cc1	GRIN3A LBD mod 11
Nc1ccc(C=Cc2ccc(N)cc2)cc1	none (no result: proCasp7 act, proCasp3 act, GRIN3A LBD mod)
O=S(=O)(c1ccc(F)cc1)N1CCn2c(nc3ccccc32)C1	GRIN3A LBD mod 14
Cc1cccc(OCCNC(=S)NC(=O)c2cncc(Br)c2)c1	GRIN3A LBD mod 10
CCOC(=O)COc1ccc(Br)cc1/C=C/c1[nH]c(=O)[nH]c(=O)c1[N+](=O)[O-]	GRIN3A LBD mod 161
CCOc1ccccc1Nc1ccnc2cc(Cl)ccc12	GRIN3A LBD mod 228
O=C(O)CCCN1C(=O)/C(=C\c2ccco2)SC1=S	none (no result: proCasp7 act, proCasp3 act)
COc1cc(/C=N/NC(=O)c2ccncc2)ccc1OCC(=O)Nc1cccc([N+](=O)[O-])c1	none
CS(=O)(=O)NCc1ccccc1Br	none (no result: MPTP inh, GRIN3A LBD mod, aDG glyco up)
COC(=O)c1c(NC(=O)Cc2ccc(OC)c(S(=O)(=O)N3CCOCC3)c2)sc(C)c1C	none
CC(C)c1ccc(Nc2nnc(SCC(=O)Nc3ncc(S(=O)(=O)c4ccc([N+](=O)[O-])cc4)s3)s2)cc1	GRIN3A LBD mod 12.7
O=c1c(-c2c(O)cc(O)c3c(=O)cc(-c4ccc(O)cc4)oc23)c(-c2ccc(O)cc2)oc2cc(O)cc(O)c12	GRIN3A LBD mod 26.6
COc1cc(NS(=O)(=O)c2cc3[nH]c(=O)c(=O)[nH]c3cc2C)cc(OC)c1OC	none
CC(=O)c1c(C)oc2c1C(=O)c1ccccc1C2=O	aDG glyco up 9.8
CCCCc1ccc(NC(=S)Nc2ccc(Nc3ccc(OC)cc3)cc2)cc1	GRIN3A LBD mod 11.9
CCCC(=O)Nc1nc2ccc(NC(=O)c3ccc(Br)o3)cc2s1	GRIN3A LBD mod 18
O=C(Nc1nnc(-c2ccc(Cl)cc2)o1)Nc1ccccc1Cl	none
Cc1ccc(-c2csc(NC(=O)c3ccccc3Cl)c2C(=O)O)cc1	none
O=C(O)c1ccccc1C=NNc1ccc([N+](=O)[O-])cn1	none (no result: proCasp7 act, proCasp3 act)
Cc1cccc(NC(=O)CSc2nnc(NC(=O)C3CCC3)s2)c1	GRIN3A LBD mod 18.4
COc1ccc(OC)c(NC(=O)Nc2ccc3[nH]ccc3c2)c1	GRIN3A LBD mod 11
C=CCC[C@H](Cc1ccc(F)cc1)C(=O)OC[C@@H](Cc1c[nH]c2ccccc12)NC(=O)[C@@H](CC=C)CC(=O)N[C@@H](CO)Cc1ccccc1	GRIN3A LBD mod 16
COc1ccc(NC(=O)N(C)C[C@H]2Oc3c(NC(=O)C4CC4)cccc3C(=O)N([C@H](C)CO)C[C@@H]2C)cc1	none
COc1cc(C2CC(=O)c3c(O)cc(O)cc3O2)ccc1O (configuration not stated)	none
CCCCCCCn1ccc(=N)cc1	none
Cc1cccc(OCCc2nnc(N)s2)c1C	none
Cc1ccccc1C(=O)Nc1ccc(C(=O)N/N=C/c2ccc(O)c(Br)c2)cc1	GRIN3A LBD mod 28
O=S(=O)(c1ccccc1)N1CCn2c(nc3ccccc32)C1	none
O=C(COC(=O)C1=COCCO1)Nc1cc(Cl)c(Cl)cc1Cl	none
COc1cccc(C=Nc2ccc(C)c(F)c2)c1O	GRIN3A LBD mod 13.0
O=C1C=C(/C=C/C2C=CC=CC2)C[C@@H](c2ccc(Cl)cc2)C1 (some centres not stated)	none
COc1ccc(C(=O)Nc2cc3c(cc2OC)CCCC3)cc1Br	GRIN3A LBD mod 11.4
FC(F)(F)c1cccc(N2CCN(c3ccc4nnc(-c5ccccc5)n4n3)CC2)c1	GRIN3A LBD mod 22.2
CC(C)(C)OC(=O)C[C@H]1C/C=C\C[C@@H](CC(=O)N(CCO)Cc2ccccc2)C(=O)NC[C@@H](c2ccccc2)OC1=O	none
CCOc1ccc(NC(=O)/C=C/c2ccccc2)c([N+](=O)[O-])c1	GRIN3A LBD mod 15
Cc1ccc(-c2nnn(CC(=O)N(Cc3ccccc3)C(C(=O)NC(C)(C)C)c3ccncc3)n2)o1 (configuration not stated)	GRIN3A LBD mod 14
O=C1NC(Cc2ccccc2)c2nc3cc(F)ccc3c(=O)n2-c2ccccc21 (configuration not stated)	none (no result: MPTP inh, GRIN3A LBD mod, aDG glyco up)
COc1ccc(NC(=O)COC(=O)c2ccc(S(=O)(=O)N(C)c3ccccc3OC)cc2)cc1	none (no result: proCasp7 act, proCasp3 act)
CN(C)c1nc(N/N=C/c2ccccc2O)nc(Nc2ccc(F)cc2)n1	GRIN3A LBD mod 38
CCCC(=O)N1CCC(Cc2ccccc2)CC1	none
CCOC(=O)COc1ccc(Br)cc1/C=C\c1[nH]c(=O)[nH]c(=O)c1[N+](=O)[O-]	none
O=C(COc1cccc(NC(=O)c2cccs2)c1)c1ccc(F)cc1	GRIN3A LBD mod 13
